According to ChEMBL document CHEMBL1132168, “Cycloalkanecarboxylic esters derived from lysergol, dihydrolysergol-I, and elymoclavine as partial agonists and antagonists at rat 5-HT2A receptors: pharmacological evidence that the indolo[4,3-fg]quinoline system of the ergolines is responsible for high 5-HT2A receptor affinity” (J Med Chem, 1999):
Where “and” joins values, the source holds several entries; their conditions need not be identical. Equal values may be shown once.

Assays:
[1] = target: 5-hydroxytryptamine receptor 2A (Rattus norvegicus) (UniProt P14842); assay: Effectiveness in blocking 5-HT2A receptor-mediated contractions of rat tail artery; assay type: functional, tissue-based
In short: (§1)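 Endothelium-denuded rat ventral caudal artery segments (4–5 mm), isometric, resting force 5 mN. Segments were primed once with 5-HT 1 μM during 120 min equilibration. Prazosin 30 nM and cocaine 6 μM were present throughout. Two cumulative 5-HT curves were run 60 min apart, the second after 30–60 min with antagonist. pKP by Marano–Kaumann; pA2 by Schild or as apparent pA2. Mean ± SEM, n segments, ≥2 animals.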

[2] = Specificity towards 5-HT2A receptor to that of alpha-1 adrenoceptor.; assay type: functional
[3] = target: T1, Adrenergic receptor alpha-1 (Rattus norvegicus, UniProt P15823+P23944+P43140); assay: Ability to block alpha-1 adrenergic receptor-mediated contractions of rat aorta.; assay type: functional
T1 sequence (P15823 whole entry): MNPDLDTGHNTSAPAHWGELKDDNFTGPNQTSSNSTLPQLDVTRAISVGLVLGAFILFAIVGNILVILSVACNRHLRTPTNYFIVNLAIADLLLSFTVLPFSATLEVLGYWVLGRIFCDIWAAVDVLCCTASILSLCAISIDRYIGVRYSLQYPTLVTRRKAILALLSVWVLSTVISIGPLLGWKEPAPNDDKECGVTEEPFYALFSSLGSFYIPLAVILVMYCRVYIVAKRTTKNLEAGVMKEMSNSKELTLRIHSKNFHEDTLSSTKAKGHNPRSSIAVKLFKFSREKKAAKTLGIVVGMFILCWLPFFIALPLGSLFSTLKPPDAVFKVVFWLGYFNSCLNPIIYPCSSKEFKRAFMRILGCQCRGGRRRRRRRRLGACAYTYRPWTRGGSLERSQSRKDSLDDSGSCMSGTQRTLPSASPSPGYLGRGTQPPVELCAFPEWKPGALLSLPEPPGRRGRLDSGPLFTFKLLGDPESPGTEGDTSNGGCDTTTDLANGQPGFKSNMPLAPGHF
T1 sequence (P23944 whole entry): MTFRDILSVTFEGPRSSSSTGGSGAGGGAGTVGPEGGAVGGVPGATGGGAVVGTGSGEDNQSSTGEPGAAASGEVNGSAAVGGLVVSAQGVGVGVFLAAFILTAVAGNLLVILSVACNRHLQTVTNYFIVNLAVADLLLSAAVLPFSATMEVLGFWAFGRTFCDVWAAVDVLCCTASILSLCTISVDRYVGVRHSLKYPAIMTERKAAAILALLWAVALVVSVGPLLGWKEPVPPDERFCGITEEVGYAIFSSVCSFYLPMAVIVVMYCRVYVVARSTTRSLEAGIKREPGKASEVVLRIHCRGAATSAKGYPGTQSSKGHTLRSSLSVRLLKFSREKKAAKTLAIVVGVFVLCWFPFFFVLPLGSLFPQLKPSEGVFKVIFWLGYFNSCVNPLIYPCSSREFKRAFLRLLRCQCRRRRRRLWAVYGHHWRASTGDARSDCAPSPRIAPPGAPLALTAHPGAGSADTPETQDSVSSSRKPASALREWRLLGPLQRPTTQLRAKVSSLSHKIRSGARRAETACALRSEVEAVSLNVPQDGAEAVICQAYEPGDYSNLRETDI
T1 sequence (P43140 whole entry): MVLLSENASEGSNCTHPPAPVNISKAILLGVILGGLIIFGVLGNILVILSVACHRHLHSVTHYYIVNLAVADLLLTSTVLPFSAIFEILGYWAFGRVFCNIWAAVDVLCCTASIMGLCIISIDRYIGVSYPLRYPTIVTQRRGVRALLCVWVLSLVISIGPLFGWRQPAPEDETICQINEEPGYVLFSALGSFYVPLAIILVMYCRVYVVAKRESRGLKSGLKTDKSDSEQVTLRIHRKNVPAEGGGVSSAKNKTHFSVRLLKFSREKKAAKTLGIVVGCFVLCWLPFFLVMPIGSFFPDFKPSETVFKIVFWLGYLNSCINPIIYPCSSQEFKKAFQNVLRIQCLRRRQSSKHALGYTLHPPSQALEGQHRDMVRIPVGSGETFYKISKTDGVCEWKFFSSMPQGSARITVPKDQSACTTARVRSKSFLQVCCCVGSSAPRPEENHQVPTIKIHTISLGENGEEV
In short: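 Endothelium-denuded rat thoracic aorta rings (4–6 mm) in modified Krebs-Henseleit, 37 °C, 95% O2/5% CO2, with (R,S)-propranolol 1 μM. Resting force 20 mN. During 140 min equilibration, rings were stimulated twice with (R)-phenylephrine 100 nM. Two cumulative phenylephrine contraction curves were run, without and then with antagonist added 30 min before.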

[4] = target: T2, 5-hydroxytryptamine receptor 2A (Rattus norvegicus, UniProt P14842); assay: Blocking 5-HT2A receptor-mediated contractions of rat tail artery; assay type: functional, tissue-based; conditions: read-out: pA2 (converted); in short: as §1
[5] = target: 5-hydroxytryptamine receptor 2A (Rattus norvegicus) (UniProt P14842); assay: Intrinsic activity towards 5-HT2A receptor of rat tail artery; assay type: functional, tissue-based
In short: (§2)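 Endothelium-denuded rat caudal artery segments, resting force 5 mN, with prazosin 30 nM and cocaine 6 μM present. Two cumulative curves were run on each segment 60 min apart: first 5-HT, then the test agonist. pKP was taken from a Kenakin plot of equieffective 5-HT and agonist concentrations. Mean ± SEM from n segments, ≥2 animals.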

[6] = target: 5-hydroxytryptamine receptor 2A (Rattus norvegicus) (UniProt P14842); assay: Relative potency towards 5-HT2A receptor of rat tail artery; assay type: functional, tissue-based; in short: as §2
[7] = target: T2, 5-hydroxytryptamine receptor 2A; assay: Partial agonism at 5-HT2A receptor was evaluated in presence of ketanserin (3-10 nM) in isolated rat tail artery; assay type: functional, tissue-based; conditions: read-out: pA2 (converted)
In short: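 Rat caudal artery, endothelium removed, with prazosin 30 nM and cocaine 6 μM present. A 5-HT curve was followed after 60 min by a cumulative agonist curve, with ketanserin 3 nM added 30 min beforehand. The rightward shift was compared with that in control segments run without ketanserin.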

Chain of 5-hydroxytryptamine receptor 2A (Rattus norvegicus) (P14842 whole entry): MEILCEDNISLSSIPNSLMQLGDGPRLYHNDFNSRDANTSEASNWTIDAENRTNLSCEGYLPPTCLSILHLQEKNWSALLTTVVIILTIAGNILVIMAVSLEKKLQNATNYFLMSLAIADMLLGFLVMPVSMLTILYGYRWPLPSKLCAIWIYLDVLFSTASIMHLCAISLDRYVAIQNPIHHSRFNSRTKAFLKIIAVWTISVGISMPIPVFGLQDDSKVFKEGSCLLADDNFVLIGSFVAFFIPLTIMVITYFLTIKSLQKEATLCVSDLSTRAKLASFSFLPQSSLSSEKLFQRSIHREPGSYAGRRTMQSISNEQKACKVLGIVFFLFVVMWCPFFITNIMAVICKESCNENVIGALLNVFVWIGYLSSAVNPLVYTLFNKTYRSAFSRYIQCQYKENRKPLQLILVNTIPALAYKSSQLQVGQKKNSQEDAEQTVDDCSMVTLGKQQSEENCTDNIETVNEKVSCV
T2 sequence (P14842 whole entry): as above

CN1C[C@H](COC(=O)C2CCC2)C[C@@H]2c3cccc4[nH]cc(c34)C[C@H]21.O=C(O)/C=C\C(=O)O
pKp [1]: 7.3
Specificity [2]: 5
pA2 [3]: 6.59

CN1C[C@H](COC(=O)C2CCCC2)C[C@@H]2c3cccc4[nH]cc(c34)C[C@H]21.O=C(O)/C=C\C(=O)O
pKp [1]: 7.5
Specificity [2]: 35
pA2 [3]: 5.95

CO[C@H]1CC[C@H](C(=O)OCC2=C[C@@H]3c4cccc5c4c(cn5C(C)C)C[C@H]3N(C)C2)CC1.O=C(O)/C=C\C(=O)O
Kb [4]: 0.00741 µM
Specificity [2]: 2880
pA2 [3]: 4.67

CN1C[C@H](COC(=O)C2CCCCCC2)C[C@@H]2c3cccc4[nH]cc(c34)C[C@H]21.O=C(O)/C=C\C(=O)O
pKp [1]: 7.1
Specificity [2]: 174
pA2 [3]: 4.86

CN1C[C@H](COC(=O)C2CCCCCC2)C=C2c3cccc4[nH]cc(c34)C[C@H]21.O=C(O)/C=C\C(=O)O
Intrinsic activity [5]: 0.18
Relative potency [6]: 14%
Kb [7]: 0.000776 µM
pKp [1]: 6.71 and 6.35
Specificity [2]: 95
pA2 [3]: 4.73

CN1C[C@H](COC(=O)C2CCCC2)C=C2c3cccc4[nH]cc(c34)C[C@H]21.O=C(O)/C=C\C(=O)O
Intrinsic activity [5]: 0.11
Relative potency [6]: 128%
Kb [7]: 0.000741 µM
pKp [1]: 7.4 and 7.27
Specificity [2]: 120
pA2 [3]: 5.32

CC1=C[C@@H]2c3cccc4c3c(cn4C(C)C)C[C@H]2N(C)C1.O=C(O)/C=C\C(=O)O
Kb [4]: 0.00145 µM
Specificity [2]: 316
pA2 [3]: 6.34

CC(C)n1cc2c3c(cccc31)[C@H]1C[C@@H](COC(=O)C3CCCCCC3)CN(C)[C@@H]1C2.O=C(O)/C=C\C(=O)O
Kb [4]: 0.0891 µM
Specificity [2]: 186
pA2 [3]: 4.78

CC(C)n1cc2c3c(cccc31)C1=C[C@@H](COC(=O)C3CC3)CN(C)[C@@H]1C2.O=C(O)/C=C\C(=O)O
Kb [4]: 0.00182 µM
Specificity [2]: 4570
pA2 [3]: 5.08

CN1C[C@H](COC(=O)C2CC2)C[C@@H]2c3cccc4[nH]cc(c34)C[C@H]21.O=C(O)/C=C\C(=O)O
pKp [1]: 7.67
Specificity [2]: 3
pA2 [3]: 7.2

CC(C)n1cc2c3c(cccc31)[C@H]1C=C(COC(=O)C3CCCCCC3)CN(C)[C@@H]1C2.O=C(O)/C=C\C(=O)O
Kb [4]: 0.017 µM
Specificity [2]: > 1860
pA2 [3]: < 4.5

CN1CC(COC(=O)C2CCCCCC2)=C[C@@H]2c3cccc4[nH]cc(c34)C[C@H]21.O=C(O)/C=C\C(=O)O
Kb [4]: 0.0107 µM
Specificity [2]: 832
pA2 [3]: 5.05

CC(C)n1cc2c3c(cccc31)[C@H]1C=C(COC(=O)C3CCCCC3)CN(C)[C@@H]1C2.O=C(O)/C=C\C(=O)O
Kb [4]: 0.0158 µM
Specificity [2]: 1410
pA2 [3]: 4.65

CC(C)n1cc2c3c(cccc31)C1=C[C@@H](COC(=O)C3CCCCC3)CN(C)[C@@H]1C2.O=C(O)/C=C\C(=O)O
Kb [4]: 0.012 µM
Specificity [2]: 1410
pA2 [3]: 4.77

CN1CC(COC(=O)C2CCCC2)=C[C@@H]2c3cccc4[nH]cc(c34)C[C@H]21.O=C(O)/C=C\C(=O)O
Kb [4]: 0.049 µM
Specificity [2]: 21
pA2 [3]: 5.99

CN1C[C@H](COC(=O)C2CC2)C=C2c3cccc4[nH]cc(c34)C[C@H]21.O=C(O)/C=C\C(=O)O
Intrinsic activity [5]: 0.21
Relative potency [6]: 331%
Kb [7]: 0.000741 µM
Specificity [2]: 55
pA2 [3]: 6.66

CC(C)n1cc2c3c(cccc31)[C@H]1C[C@@H](COC(=O)C3CCCCC3)CN(C)[C@@H]1C2.O=C(O)/C=C\C(=O)O
Kb [4]: 0.0724 µM
Specificity [2]: 355
pA2 [3]: 4.59

COC1CCC(C(=O)OCC2=C[C@@H]3c4cccc5[nH]cc(c45)C[C@H]3N(C)C2)CC1.O=C(O)/C=C\C(=O)O (some centres not stated)
Kb [4]: 0.0479 µM
Specificity [2]: 12
pA2 [3]: 6.32

CC(C)n1cc2c3c(cccc31)[C@H]1C=C(COC(=O)C3CCCC3)CN(C)[C@@H]1C2.O=C(O)/C=C\C(=O)O
Kb [4]: 0.00891 µM
Specificity [2]: 1440
pA2 [3]: 4.89

CC(C)n1cc2c3c(cccc31)C1=C[C@@H](COC(=O)C3CCCC3)CN(C)[C@@H]1C2.O=C(O)/C=C\C(=O)O
Kb [4]: 0.00562 µM
Specificity [2]: 4790
pA2 [3]: 4.57

COC1CCC(C(=O)OCC2=C[C@@H]3c4cccc5c4c(cn5C(C)C)C[C@H]3N(C)C2)CC1.O=C(O)/C=C\C(=O)O (some centres not stated)
Kb [4]: 0.0115 µM
Specificity [2]: 1260
pA2 [3]: 4.84

CN1CC(COC(=O)C2CCC2)=C[C@@H]2c3cccc4[nH]cc(c34)C[C@H]21.O=C(O)/C=C\C(=O)O
Kb [4]: 0.0776 µM
Specificity [2]: 5
pA2 [3]: 6.42

CN1C[C@H](CO)C=C2c3cccc4[nH]cc(c34)C[C@H]21
Intrinsic activity [5]: 0.18
Relative potency [6]: 74%
Kb [7]: 0.000794 µM
pKp [1]: 6.88

CC(C)n1cc2c3c(cccc31)C1=C[C@@H](COC(=O)C3CCC3)CN(C)[C@@H]1C2.O=C(O)/C=C\C(=O)O
Kb [4]: 0.00603 µM
Specificity [2]: 2950
pA2 [3]: 4.75

CC(C)n1cc2c3c(cccc31)[C@H]1C[C@@H](C)CN(C)[C@@H]1C2.O=C(O)/C=C\C(=O)O
Kb [4]: 0.00316 µM
Specificity [2]: 63
pA2 [3]: 6.7

CN1CC(COC(=O)C2CCCCC2)=C[C@@H]2c3cccc4[nH]cc(c34)C[C@H]21.O=C(O)/C=C\C(=O)O
Kb [4]: 0.0398 µM
Specificity [2]: 32
pA2 [3]: 5.89

CC(C)n1cc2c3c(cccc31)[C@H]1C[C@@H](COC(=O)C3CCC3)CN(C)[C@@H]1C2.O=C(O)/C=C\C(=O)O
Kb [4]: 0.00871 µM
Specificity [2]: 2950
pA2 [3]: 4.59

CC(C)n1cc2c3c(cccc31)[C@H]1C=C(COC(=O)C3CCC3)CN(C)[C@@H]1C2.O=C(O)/C=C\C(=O)O
Kb [4]: 0.00933 µM
Specificity [2]: 2180
pA2 [3]: 4.69

CO[C@H]1CC[C@H](C(=O)OCC2=C[C@@H]3c4cccc5[nH]cc(c45)C[C@H]3N(C)C2)CC1.O=C(O)/C=C\C(=O)O
Kb [4]: 0.0575 µM
Specificity [2]: 17
pA2 [3]: 6

CC(C)n1cc2c3c(cccc31)[C@H]1C[C@@H](COC(=O)C3CCCC3)CN(C)[C@@H]1C2.O=C(O)/C=C\C(=O)O
Kb [4]: 0.0224 µM
Specificity [2]: 933
pA2 [3]: 4.68

CN1C[C@H](COC(=O)C2CCCCC2)C[C@@H]2c3cccc4[nH]cc(c34)C[C@H]21.O=C(O)/C=C\C(=O)O
pKp [1]: 7.34
Specificity [2]: 52
pA2 [3]: 5.62
